Read-outs that look alike come from different tables or passages of the source.
Experiments:
[1] = test system: MV4–11 human AML cell line; assay: In vitro cytotoxic activity, Alamar Blue viability assay; type: cell-based
[2] = test system: AML patient cells (bulk, CD34+, CD34+CD38−, CD34+CD38+); assay: Apoptosis; type: cell-based; settings: Homo sapiens, 24 h
How it was run: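 Fresh peripheral blood came from AML patients with blasts of 95% or higher. Mononuclear cells were isolated on Ficoll-Hypaque and cultured in RPMI 1640 with 10% heat-inactivated FCS, 2mM glutamine and penicillin/streptomycin, on murine MS-5 stromal cells. Cells were stained for CD45, CD34, CD38 and annexin V Cy5, with leukemic cells gated as CD45+. Flow cytometry gave % annexin V+ cells, and EC50 was derived across test compound concentrations. Representative of two patients' samples.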

[3] = test system: AML patient cells (bulk, CD34+, CD34+CD38−, CD34+CD38+); assay: Viable cell count in AML patients' samples, flow cytometry; type: cell-based; settings: Homo sapiens, 24 h
How it was run: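 AML patient peripheral blood (blasts 95% or higher) was Ficoll-Hypaque purified and cultured in RPMI 1640 with 10% heat-inactivated FCS, 2mM glutamine and penicillin/streptomycin, cocultured with murine MS-5 stromal cells. Leukemic cells were gated CD45+ and subdivided by CD34/CD38. Viable counts came from CountBright beads on annexin V/7-AAD-negative events by flow cytometry. EC50 was derived across test compound concentrations. Representative of two patients' samples.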

[4] = MTD following a single i.v. injection in rats; settings: Sprague Dawley, rat, in vivo, iv
Sprague-Dawley rats [5] = settings: rat, in vivo, iv
[6] = rat, in vivo
[7] = beagle, dog, in vivo
in vivo = settings: rat
[8] = 7-day repeat dose i.v. rat toxicology comparison study; settings: both, Sprague-Dawley, rat, in vivo, iv
Sprague-Dawley rats [9] = assay: as above; settings: MRx102 3.0 mg/kg/day or triptolide 0.3 mg/kg/day i.v.
[10] = female, Sprague Dawley, iv, 0.05 mg/kg/day
[11] = female, Sprague Dawley, iv, 0.15 mg/kg/day
[12] = female, Sprague-Dawley, iv, 3 mg/kg/day
[13] = male, Sprague Dawley, iv, 0.05 mg/kg/day
[14] = male, Sprague Dawley, iv, 0.15 mg/kg/day
[15] = male, Sprague Dawley, iv, 0.3 mg/kg/day
[16] = male, Sprague Dawley, iv, 0.5 mg/kg/day
[17] = male, Sprague Dawley, iv, 1.5 mg/kg/day
[18] = male, Sprague Dawley, iv, 3 mg/kg/day
[19] = male, Sprague-Dawley, iv, 1.5 mg/kg/day
[20] = male, Sprague-Dawley, iv, 3 mg/kg/day
[21] = female, Sprague Dawley, iv, 0.3 mg/kg/day

## CC(C)[C@]12O[C@H]1[C@@H]1O[C@]13[C@]1(O[C@H]1C[C@H]1C4=C(CC[C@@]13C)C(=O)OC4)[C@@H]2O [Triptolide]
[1]; MV4-11, 24 h
  IC50: 24.1 nM
[1]; MV4-11, 48 h
  IC50: 7.29 nM
[1]; MV4-11, 72 h
  IC50: 5.6 nM
[2]; read-out: EC50 - Annexin V +, 24 h, + MS-5, Bulk
  EC50: 2.34 nM
[2]; read-out: EC50 - Annexin V +, 24 h, + MS-5, CD34+
  EC50: 2.35 nM
[2]; read-out: EC50 - Annexin V +, 24 h, + MS-5, CD34+38+
  EC50: 2.3 nM
[2]; read-out: EC50 - Annexin V +, 24 h, + MS-5, CD34+38−
  EC50: 2.37 nM
[2]; read-out: EC50 - Annexin V +, 24 h, Alone, Bulk
  EC50: 2.13 nM
[2]; read-out: EC50 - Annexin V +, 24 h, Alone, CD34+
  EC50: 2.13 nM
[2]; read-out: EC50 - Annexin V +, 24 h, Alone, CD34+38+
  EC50: 2.09 nM
[2]; read-out: EC50 - Annexin V +, 24 h, Alone, CD34+38−
  EC50: 2.14 nM
[3]; read-out: EC50 -Cell Count, 24 h, + MS-5, Bulk
  EC50: 2.33 nM
[3]; read-out: EC50 -Cell Count, 24 h, + MS-5, CD34+
  EC50: 2.38 nM
[3]; read-out: EC50 -Cell Count, 24 h, + MS-5, CD34+38+
  EC50: 2.62 nM
[3]; read-out: EC50 -Cell Count, 24 h, + MS-5, CD34+38−
  EC50: 2.3 nM
[3]; read-out: EC50 -Cell Count, 24 h, Alone, Bulk
  EC50: 2.19 nM
[3]; read-out: EC50 -Cell Count, 24 h, Alone, CD34+
  EC50: 2.15 nM
[3]; read-out: EC50 -Cell Count, 24 h, Alone, CD34+38+
  EC50: 2.13 nM
[3]; read-out: EC50 -Cell Count, 24 h, Alone, CD34+38−
  EC50: 2.13 nM
[4]; female
  MTD: 0.317 mg/kg
[4]; male
  MTD: 0.63 mg/kg
Sprague-Dawley rats [5]
  histopathology, females: no microscopic effect
  histopathology, males: intraluminal cellular debris in the epididymis
  reticulocytes: decreased reticulocytes
[6]; Sprague-Dawley
  T1/2,e of triptolide after MRx102 injection relative to after triptolide: over 7 fold
  T1/2,e range: 51 to 222 min
[6]; both, Sprague Dawley, iv
  AUC0-inf Median: 29.69 ng·h/mL
  Cmax Median: 23.8 ng/mL
  Cmax range: 7.83 to 41.1 ng/mL
  T1/2,e Median: 96 min
  T1/2,e range: 51 to 786 min
[6]; [10]
  AUC0-inf: 8.14 ng·h/mL
  Cl: 6.1 L/h
  Cmax: 11.0 ng/mL
  Vz: 2.2 L
[6]; [11]
  AUC0-inf: 36.82 ng·h/mL
  Cl: 4.1 L/h
  Cmax: 48.6 ng/mL
  Vz: 1.3 L
[6]; female, Sprague-Dawley, iv, 3 mg/kg
  Cmax range: 11.8 to 41.1 ng/mL
[6]; [12]
  Cmax: 41.1 ng/mL
  Tmax: 60 min
[6]; [13]
  T1/2,e: 10.2 min
  Vz: 0.2 L
[6]; [14]
  AUC0-inf: 37.95 ng·h/mL
  C0: 130 ng/mL
  Cl: 4.0 L/h
  Cmax: 49.7 ng/mL
  T1/2,e: 12.6 min
  Vz: 1.2 L
[6]; [15]
  AUC0-inf: 75.92 ng·h/mL
  C0: 273 ng/mL
  Cl: 4.0 L/h
  T1/2,e: 14.4 min
[6]; [16]
  AUC0-inf: 15.97 ng·h/mL
  T1/2,e: 51 min
[6]; [17]
  AUC0-inf: 164.8 ng·h/mL
  Cmax: 9.17 ng/mL
  T1/2,e: 786 min
  Tmax: 30 min
[6]; [18]
  AUC0-inf: 66.12 ng·h/mL
  Cmax: 16.0 ng/mL
  T1/2,e: 222 min
[6]; [19]
  AUC0-inf: 12.66 ng·h/mL
  Cmax: 7.83 ng/mL
  T1/2,e: 66 min
[6]; male, Sprague-Dawley, iv, 3 mg/kg
  Cmax range: 7.83 to 32.5 ng/mL
[6]; [20]
  AUC0-inf: 269.69 ng·h/mL
  Cmax: 17.7 ng/mL
  T1/2,e: 84 min
[6]
  accumulation index: less than unity
[7]; iv
  AUC0–24hr Median: 34.83 ng·h/mL
  AUC0–24hr Range: 1.50 to 212.0 ng·h/mL
  Cmax Median: 3.44 ng/mL
  Cmax range: 2.0 to 49.0 ng/mL
[7]; female
  Cmax range: 2.0 to 21.1 ng/mL
[7]; male
  Cmax range: 2.22 to 49.0 ng/mL
[7]; male, iv, 0.1 mg/kg/day
  AUC0–24hr: 25.53 ng·h/mL
  Cmax: 2.22 ng/mL
  Tmax: 120 min
In vivo; Sprague-Dawley, Cl range
  clearance: 15.5 to 102 mL/min
In vivo; Sprague-Dawley, Vz range
  Vd: 0.2 to 2.2 L
In vivo; both, Sprague Dawley, iv, AUC0-inf Median
  AUC0-inf: 51.4 ng·h/mL
In vivo; both, Sprague Dawley, iv, Cmax Median
  Cmax: 59 ng/mL
In vivo; both, Sprague Dawley, iv, Cmax Range
  Cmax: 11 to 189 ng/mL
In vivo; both, Sprague Dawley, iv, T1/2,e Median
  half-life: 13.2 min
In vivo; both, Sprague Dawley, iv, T1/2,e Range
  half-life: 9 to 23.4 min
In vivo; [10]
  Tmax: 15 min
In vivo; female, Sprague Dawley, iv, 0.05 mg/kg/day, AUC0-inf
  AUC0-inf: 12.5 ng·h/mL
In vivo; female, Sprague Dawley, iv, 0.05 mg/kg/day, Cl
  clearance: 66.7 mL/min
In vivo; female, Sprague Dawley, iv, 0.05 mg/kg/day, Cmax
  Cmax: 15.4 ng/mL
In vivo; female, Sprague Dawley, iv, 0.05 mg/kg/day, T1/2,e
  half-life: 15 min
In vivo; female, Sprague Dawley, iv, 0.05 mg/kg/day, Vz
  Vd: 1.4 L
In vivo; [11]
  Tmax: 15 min
In vivo; female, Sprague Dawley, iv, 0.15 mg/kg/day, AUC0-inf
  AUC0-inf: 72.1 ng·h/mL
In vivo; female, Sprague Dawley, iv, 0.15 mg/kg/day, Cl
  clearance: 35 mL/min
In vivo; female, Sprague Dawley, iv, 0.15 mg/kg/day, Cmax
  Cmax: 74.6 ng/mL
In vivo; female, Sprague Dawley, iv, 0.15 mg/kg/day, T1/2,e
  half-life: 19.8 min
In vivo; female, Sprague Dawley, iv, 0.15 mg/kg/day, Vz
  Vd: 1 L
In vivo; [21]
  Tmax: 15 min
  C0: 436 ng/mL
In vivo; female, Sprague Dawley, iv, 0.3 mg/kg/day, AUC0-inf
  AUC0-inf: 162 ng·h/mL
In vivo; female, Sprague Dawley, iv, 0.3 mg/kg/day, Cl
  clearance: 31.7 mL/min
In vivo; female, Sprague Dawley, iv, 0.3 mg/kg/day, Cmax
  Cmax: 189 ng/mL
In vivo; female, Sprague Dawley, iv, 0.3 mg/kg/day, T1/2,e
  half-life: 23.4 min
In vivo; female, Sprague Dawley, iv, 0.3 mg/kg/day, Vz
  Vd: 1 L
In vivo; female, Sprague-Dawley, iv, 0.3 mg/kg, Cmax range
  Cmax: 11 to 189 ng/mL
In vivo; [13]
  Tmax: 15 min
In vivo; male, Sprague Dawley, iv, 0.05 mg/kg/day, T1/2,e
  half-life: 9 min
In vivo; [14]
  Tmax: 15 min
  C0: 234 ng/mL
In vivo; male, Sprague Dawley, iv, 0.15 mg/kg/day, Cl
  clearance: 48.3 mL/min
In vivo; male, Sprague Dawley, iv, 0.15 mg/kg/day, Cmax
  Cmax: 59 ng/mL
In vivo; male, Sprague Dawley, iv, 0.15 mg/kg/day, T1/2,e
  half-life: 11.4 min
In vivo; male, Sprague Dawley, iv, 0.15 mg/kg/day, Vz
  Vd: 0.8 L
In vivo; [15]
  Tmax: 15 min
  C0: 383 ng/mL
In vivo; male, Sprague Dawley, iv, 0.3 mg/kg/day, AUC0-inf
  AUC0-inf: 101 ng·h/mL
In vivo; male, Sprague Dawley, iv, 0.3 mg/kg/day, Cl
  clearance: 50 mL/min
In vivo; male, Sprague Dawley, iv, 0.3 mg/kg/day, Cmax
  Cmax: 130 ng/mL
In vivo; male, Sprague Dawley, iv, 0.3 mg/kg/day, T1/2,e
  half-life: 10.8 min
In vivo; male, Sprague Dawley, iv, 0.3 mg/kg/day, Vz
  Vd: 0.8 L
In vivo; male, Sprague-Dawley, iv, 0.3 mg/kg, Cmax range
  Cmax: 18.2 to 130 ng/mL
[8]
  NOAEL at 7 days: 0.05 to 0.15 mg/kg
Sprague-Dawley rats [9]
  survival of high-dose females: euthanized prior to Day 7

— article PMC4091685 (Cancer chemotherapy and pharmacology, 2014)
